# Calls of active or inactive are those of the source.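 The calls were made as follows: active = luminescence gain over solvent baseline above 10% of the positive control response, limit may shift with hit yield; inactive = the rest, including opposite-direction effects.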
# System: not listed separately
# Test: HIF pathway activators, HRE-luciferase reporter, dose response, cell-based, U2OS HRE-luc, luminescence, dry powder, set 2 (AID 488805)
# Details: U2OS HRE-luciferase reporter, HIF pathway activation, luminescence; at 0.056 µM; active compounds read high
# Outline: (§1)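 Test system: U2OS cells with HRE-luciferase reporter. Quantity: 6,000 cells per well. Times: compound exposure 24 h at 37 °C, 21% O2. Measured by: Steady-Glo luminescence.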
row,Compound,max activation
1,Cc1ccc(CNC(=O)c2cc(-c3ccccc3)on2)cc1,-4.17% (inactive)
2,O=C(Nc1nnc(-c2ccccc2)s1)c1cc(-c2ccccc2)on1,-3.85% (inactive)
3,O=C(Nc1ncc2ccccc2n1)c1cc(-c2ccccc2)on1,0.964% (inactive)
4,O=C(NCCN1CCCCC1)c1cc(-c2ccccc2)on1,-1.17% (inactive)
5,Cn1c(NC(=O)c2cc(-c3ccccc3)on2)nc2ccccc21,1.19% (inactive)
6,O=C(NC1CCc2ccccc2C1)c1cc(-c2ccccc2)on1 (stereo unspecified),-4.31% (inactive)
7,O=C(c1cc(-c2ccccc2)on1)N1CCC(CO)CC1,-6.22% (inactive)
8,O=C(NCc1ccccc1)c1cc(-c2ccccc2)on1,1.94% (inactive)

# Same assay, conditions: U2OS HRE-luciferase reporter, HIF pathway activation, luminescence; at 0.16 µM; active compounds read high
row,Compound,max activation
1,O=C(NCC1CCCCC1)c1cc(-c2ccccc2)on1,1.14% (inactive)

# Same assay, conditions: U2OS HRE-luciferase reporter, HIF pathway activation, luminescence; at 0.5 µM; active compounds read high
row,Compound,max activation
1,O=C(Nc1ncc(-c2ccccc2)o1)c1cc(-c2ccccc2)on1,-7.77% (inactive)
2,Cc1ccccc1CNC(=O)c1cc(-c2ccccc2)on1,2.16% (inactive)
3,Cc1cccc(CNC(=O)c2cc(-c3ccccc3)on2)c1,-4.69% (inactive)
4,O=C(Nc1ccc2ccccc2n1)c1cc(-c2ccccc2)on1,-5.52% (inactive)
5,Cn1c(-c2ccccc2)cnc1Nc1nc(-c2ccccn2)nnc1-c1ccccc1,-0.998% (inactive)
6,O=C(Nc1cn2ccccc2n1)c1cc(-c2ccccc2)on1,-5.84% (inactive)
7,CN(C)CCNC(=O)c1cc(-c2ccccc2)on1,-2.73% (inactive)

# Same assay, conditions: U2OS HRE-luciferase reporter, HIF pathway activation, luminescence; at 4.6 µM; active compounds read high
row,Compound,max activation
1,O=C(c1cc(-c2ccccc2)on1)N1CCN(c2ccncc2)CC1,6.21% (inactive)
2,CC(C)(C)CCNC(=O)c1cc(-c2ccccc2)on1,1.55% (inactive)
3,O=C(c1cc(-c2ccccc2)on1)N1CCC(N2CCOCC2)CC1,1.93% (inactive)
4,O=C(Nc1nc(-c2ccccc2)cs1)c1cc(-c2ccccc2)on1,6.53% (inactive)
5,O=C(Nc1nc2ccccc2s1)c1cc(-c2ccccc2)on1,-2.04% (inactive)
6,O=C(NC1Cc2ccccc2C1)c1cc(-c2ccccc2)on1,2.61% (inactive)

# Same assay, conditions: U2OS HRE-luciferase reporter, HIF pathway activation, luminescence; at 13.5 µM; active compounds read high
row,Compound,max activation
1,O=C(NCCCO)c1cc(-c2ccccc2)on1,8.74% (inactive)
2,O=C(NCC1CC1)c1cc(-c2ccccc2)on1,7.82% (inactive)

# Same assay, conditions: U2OS HRE-luciferase reporter, HIF pathway activation, luminescence; at 38 µM; active compounds read high
row,Compound,max activation
1,Cc1ccc(NC(=O)c2cc(-c3ccccc3)on2)cn1,4.68% (inactive)
2,O=C(c1cc(-c2ccccc2)on1)N1CCc2cccnc21,2.94% (inactive)
3,CN1CCN(C(=O)c2cc(-c3ccccc3)on2)CC1,-5.2% (inactive)
4,O=C(Nc1cnc2ccccc2c1)c1cc(-c2ccccc2)on1,2.22% (inactive)
5,Cn1c(-c2ccccc2)cnc1NC(=O)c1cc(-c2ccccc2)on1,2.14% (inactive)
6,Cc1cccc(NC(=O)c2cc(-c3ccccc3)on2)n1,-6.71% (inactive)
7,O=C(c1cc(-c2ccccc2)on1)N1CCC(N2CCCC2)CC1,3.88% (inactive)

# System: U2OS HRE-luciferase reporter, HIF pathway activation, luminescence
# Test: as above
# Details: not given
# Outline: as §1
row,Compound,AC50 [µM]
1,Cc1ccc(Nc2nc(-c3ccccn3)nnc2-c2ccccc2)cn1,27.9
2,O=C(NCCCn1ccnc1)c1cc(-c2ccccc2)on1,8.16
3,O=C(NCCCN1CCOCC1)c1cc(-c2ccccc2)on1,9.51
4,c1ccc(-c2csc(Nc3nc(-c4ccccn4)nnc3-c3ccccc3)n2)cc1,2.84
5,c1ccc(-c2nnc(-c3ccccn3)nc2NCCCN2CCOCC2)cc1,11
6,c1ccc(-c2nnc(-c3ccccn3)nc2Nc2nc3ccccc3s2)cc1,8.19
7,OCCCNc1nc(-c2ccccn2)nnc1-c1ccccc1,21.3
8,C=CCNc1nc(-c2ccccn2)nnc1-c1ccccc1,8.3
9,c1ccc(-c2nnc(-c3ccccn3)nc2N2CCN(c3ccncc3)CC2)cc1,8.32
10,c1ccc(-c2nnc(-c3ccccn3)nc2N2CCC(N3CCOCC3)CC2)cc1,8.79
11,Cc1ccccc1CNc1nc(-c2ccccn2)nnc1-c1ccccc1,6.05
12,CN1CCN(c2nc(-c3ccccn3)nnc2-c2ccccc2)CC1,14.5
13,CN(C)c1nc(-c2ccccn2)nnc1-c1ccccc1,11.7
14,Cc1ccc(CNc2nc(-c3ccccn3)nnc2-c2ccccc2)cc1,3.29
15,c1ccc(-c2nnc(-c3ccccn3)nc2NCC2CCCCC2)cc1,3.12
16,c1ccc(CNc2nc(-c3ccccn3)nnc2-c2ccccc2)cc1,7.03
17,c1ccc(-c2nnc(-c3ccccn3)nc2NCCN2CCOCC2)cc1,18.1
18,c1ccc(-c2nnc(-c3ccccn3)nc2Nc2cnc3ccccc3n2)cc1,6.4
19,c1ccc(-c2nnc(-c3ccccn3)nc2NCC2CC2)cc1,12.3
20,c1ccc(-c2nnc(Nc3nc(-c4ccccn4)nnc3-c3ccccc3)s2)cc1,6.81
21,Cc1cccc(Nc2nc(-c3ccccn3)nnc2-c2ccccc2)n1,25.6
22,OCC1CCN(c2nc(-c3ccccn3)nnc2-c2ccccc2)CC1,18.7
23,Cc1cccc(CNc2nc(-c3ccccn3)nnc2-c2ccccc2)c1,3.29
24,O=C(NCCCCO)c1cc(-c2ccccc2)on1,10.5
25,CC(C)(C)CCNc1nc(-c2ccccn2)nnc1-c1ccccc1,2.59
